# In ChEMBL document CHEMBL4689842, “EUbOPEN Chemogenomics Library wave 1” (2021):
# Tested on: U2OS
# Test: Multiplex assay against U2OS
# Assay type: toxicity, cell-based
# Conditions: human
# Method in brief: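 Live cells were stained at seeding with Hoechst33342, BioTracker Green Microtubule Cytoskeleton Dye, MitoTracker Red and Annexin V Alexa Fluor 680. Following compound addition, they were imaged on a CQ1 microscope at 37°C and 5% CO2 and gated by CellPathfinder machine learning into Hoechst high-intensity objects or normal cells, with normal cells split into healthy, pyknosed or fragmented nuclei and pyknosed cells into mitotic or apoptotic. Tubulin, mitochondrial-mass and membrane-permeability phenotypes are per cents of healthy-nucleus cells.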
# [1] = 12 h, 1 µM, compound concentration 1 uM, replicate 1
# [2] = 12 h, 1 µM, compound concentration 1 uM, replicate 2
# [3] = 12 h, 10 µM, compound concentration 10 uM, replicate 1
# [4] = 12 h, 10 µM, compound concentration 10 uM, replicate 2
# [5] = 24 h, 1 µM, compound concentration 1 uM, replicate 1
# [6] = 24 h, 1 µM, compound concentration 1 uM, replicate 2
# [7] = 24 h, 10 µM, compound concentration 10 uM, replicate 1
# [8] = 24 h, 10 µM, compound concentration 10 uM, replicate 2
# [9] = 48 h, 1 µM, compound concentration 1 uM, replicate 1
# [10] = 48 h, 1 µM, compound concentration 1 uM, replicate 2
# [11] = 48 h, 10 µM, compound concentration 10 uM, replicate 1
# [12] = 48 h, 10 µM, compound concentration 10 uM, replicate 2
compound,measurement,setting,value
O=C1NC(=O)C(c2cnc3ccccn23)=C1c1cn2c3c(cc(F)cc13)CN(C(=O)N1CCCCC1)CC2 [LY-2090314],Population Apoptotic (%),[1],37%
same,Population Fragmented Nuclei (%),[1],8%
same,Population Healthy Nuclei (%),[1],74%
same,Population Hoechst High Intensity Objects (%),[1],8%
same,Population Membrane Permeable-Phenotype (%),[1],5%
same,Population Mitochondria Different-Phenotype (%),[1],31%
same,Population Mitotic Cells (%),[1],62%
same,Population Normal (%),[1],91%
same,Population Pyknosed Nuclei (%),[1],17%
same,Population Tubulin-Different-Phenotype (%),[1],38%
same,Total Cell Count,[1],121
same,Population Apoptotic (%),[2],80%
same,Population Fragmented Nuclei (%),[2],3%
same,Population Healthy Nuclei (%),[2],87%
same,Population Hoechst High Intensity Objects (%),[2],12%
same,Population Membrane Permeable-Phenotype (%),[2],6%
same,Population Mitochondria Different-Phenotype (%),[2],16%
same,Population Mitotic Cells (%),[2],20%
same,Population Normal (%),[2],87%
same,Population Pyknosed Nuclei (%),[2],9%
same,Population Tubulin-Different-Phenotype (%),[2],22%
same,Total Cell Count,[2],85
same,Population Apoptotic (%),[3],60%
same,Population Fragmented Nuclei (%),[3],13%
same,Population Healthy Nuclei (%),[3],73%
same,Population Hoechst High Intensity Objects (%),[3],18%
same,Population Membrane Permeable-Phenotype (%),[3],44%
same,Population Mitochondria Different-Phenotype (%),[3],95%
same,Population Mitotic Cells (%),[3],40%
same,Population Normal (%),[3],81%
same,Population Pyknosed Nuclei (%),[3],13%
same,Population Tubulin-Different-Phenotype (%),[3],99%
same,Total Cell Count,[3],153
same,Population Apoptotic (%),[4],100%
same,Population Fragmented Nuclei (%),[4],9%
same,Population Healthy Nuclei (%),[4],74%
same,Population Hoechst High Intensity Objects (%),[4],10%
same,Population Membrane Permeable-Phenotype (%),[4],40%
same,Population Mitochondria Different-Phenotype (%),[4],96%
same,Population Mitotic Cells (%),[4],0%
same,Population Normal (%),[4],89%
same,Population Pyknosed Nuclei (%),[4],16%
same,Population Tubulin-Different-Phenotype (%),[4],96%
same,Total Cell Count,[4],63
same,Population Apoptotic (%),[5],36%
same,Population Fragmented Nuclei (%),[5],13%
same,Population Healthy Nuclei (%),[5],64%
same,Population Hoechst High Intensity Objects (%),[5],3%
same,Population Membrane Permeable-Phenotype (%),[5],3%
same,Population Mitochondria Different-Phenotype (%),[5],21%
same,Population Mitotic Cells (%),[5],63%
same,Population Normal (%),[5],96%
same,Population Pyknosed Nuclei (%),[5],21%
same,Population Tubulin-Different-Phenotype (%),[5],25%
same,Total Cell Count,[5],124
same,Population Apoptotic (%),[6],80%
same,Population Fragmented Nuclei (%),[6],4%
same,Population Healthy Nuclei (%),[6],87%
same,Population Hoechst High Intensity Objects (%),[6],13%
same,Population Membrane Permeable-Phenotype (%),[6],7%
same,Population Mitochondria Different-Phenotype (%),[6],22%
same,Population Mitotic Cells (%),[6],20%
same,Population Normal (%),[6],86%
same,Population Pyknosed Nuclei (%),[6],8%
same,Population Tubulin-Different-Phenotype (%),[6],18%
same,Total Cell Count,[6],82
same,Population Apoptotic (%),[7],71%
same,Population Fragmented Nuclei (%),[7],20%
same,Population Healthy Nuclei (%),[7],59%
same,Population Hoechst High Intensity Objects (%),[7],18%
same,Population Membrane Permeable-Phenotype (%),[7],62%
same,Population Mitochondria Different-Phenotype (%),[7],98%
same,Population Mitotic Cells (%),[7],28%
same,Population Normal (%),[7],81%
same,Population Pyknosed Nuclei (%),[7],19%
same,Population Tubulin-Different-Phenotype (%),[7],100%
same,Total Cell Count,[7],171
same,Population Apoptotic (%),[8],81%
same,Population Fragmented Nuclei (%),[8],11%
same,Population Healthy Nuclei (%),[8],64%
same,Population Hoechst High Intensity Objects (%),[8],4%
same,Population Membrane Permeable-Phenotype (%),[8],37%
same,Population Mitochondria Different-Phenotype (%),[8],96%
same,Population Mitotic Cells (%),[8],18%
same,Population Normal (%),[8],95%
same,Population Pyknosed Nuclei (%),[8],24%
same,Population Tubulin-Different-Phenotype (%),[8],96%
same,Total Cell Count,[8],72
same,Population Apoptotic (%),[9],55%
same,Population Fragmented Nuclei (%),[9],15%
same,Population Healthy Nuclei (%),[9],63%
same,Population Hoechst High Intensity Objects (%),[9],3%
same,Population Membrane Permeable-Phenotype (%),[9],7%
same,Population Mitochondria Different-Phenotype (%),[9],22%
same,Population Mitotic Cells (%),[9],44%
same,Population Normal (%),[9],96%
same,Population Pyknosed Nuclei (%),[9],21%
same,Population Tubulin-Different-Phenotype (%),[9],12%
same,Total Cell Count,[9],117
same,Population Apoptotic (%),[10],72%
same,Population Fragmented Nuclei (%),[10],8%
same,Population Healthy Nuclei (%),[10],79%
same,Population Hoechst High Intensity Objects (%),[10],7%
same,Population Membrane Permeable-Phenotype (%),[10],11%
same,Population Mitochondria Different-Phenotype (%),[10],17%
same,Population Mitotic Cells (%),[10],27%
same,Population Normal (%),[10],92%
same,Population Pyknosed Nuclei (%),[10],12%
same,Population Tubulin-Different-Phenotype (%),[10],19%
same,Total Cell Count,[10],82
same,Population Apoptotic (%),[11],95%
same,Population Fragmented Nuclei (%),[11],33%
same,Population Healthy Nuclei (%),[11],39%
same,Population Hoechst High Intensity Objects (%),[11],20%
same,Population Membrane Permeable-Phenotype (%),[11],68%
same,Population Mitochondria Different-Phenotype (%),[11],93%
same,Population Mitotic Cells (%),[11],5%
same,Population Normal (%),[11],79%
same,Population Pyknosed Nuclei (%),[11],26%
same,Population Tubulin-Different-Phenotype (%),[11],100%
same,Total Cell Count,[11],221
same,Population Apoptotic (%),[12],83%
same,Population Fragmented Nuclei (%),[12],12%
same,Population Healthy Nuclei (%),[12],72%
same,Population Hoechst High Intensity Objects (%),[12],11%
same,Population Membrane Permeable-Phenotype (%),[12],48%
same,Population Mitochondria Different-Phenotype (%),[12],89%
same,Population Mitotic Cells (%),[12],16%
same,Population Normal (%),[12],88%
same,Population Pyknosed Nuclei (%),[12],15%
same,Population Tubulin-Different-Phenotype (%),[12],89%
same,Total Cell Count,[12],93
